How the values were obtained:
A549 [1] = experiment: Antiproliferative activity against human A549 cells assessed as inhibition of cell growth at 1.5 uM incubated for 48 hrs by MTT assay relative to control; assay type: functional; conditions: A549, 48 h, read-out: GI
A549 [2] = experiment: Antiproliferative activity against human A549 cells assessed as inhibition of cell growth incubated for 48 hrs by MTT assay; assay type: functional, cell-based; conditions: A549, 48 h
Outline: (§1)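 MTT read-out. Cells seeded at 5.0 × 10⁴ cells/ml and cultured 24 h, then exposed to the drug over a range of concentrations for 48 h, with matching DMSO as control. MTT (5 mg/ml) added for 4 h, supernatant removed, formazan dissolved in DMSO, OD read at 570 nm. Run in triplicate, mean ± SD (n = 3).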

MCF7 = experiment: Antiproliferative activity against human MCF7 cells assessed as inhibition of cell growth incubated for 48 hrs by MTT assay; assay type: functional, cell-based; conditions: MCF7, 48 h; outline: as §1
HOS = experiment: Antiproliferative activity against human HOS cells assessed as inhibition of cell growth incubated for 48 hrs by MTT assay; assay type: functional, cell-based; outline: as §1
HepG2 = experiment: Antiproliferative activity against human HepG2 cells assessed as inhibition of cell growth incubated for 48 hrs by MTT assay; assay type: functional, cell-based; conditions: HepG2, 48 h; outline: as §1

| SMILES | inhibition of growth at 1.5 µM (A549 [1]) [%] | other results |
| --- | --- | --- |
| CC1=C(O)C(=O)C=C2C1=CC=C1[C@@]2(C)CC[C@@]2(C)[C@@H]3C[C@](C)(C(=O)OCCCCOC(=O)/C=C(\C#N)c4ccc(C(F)(F)F)cc4)CC[C@]3(C)CC[C@]12C | 18.3 |  |
| CC1=C(O)C(=O)C=C2C1=CC=C1[C@@]2(C)CC[C@@]2(C)[C@@H]3C[C@](C)(C(=O)OCCCCOC(=O)/C(C#N)=C/c4ccc(C)cc4)CC[C@]3(C)CC[C@]12C | 16.5 |  |
| CC1=C(O)C(=O)C=C2C1=CC=C1[C@@]2(C)CC[C@@]2(C)[C@@H]3C[C@](C)(C(=O)OCCCCOC(=O)/C=C(\C#N)c4ccc(C)cc4)CC[C@]3(C)CC[C@]12C | 9.74 |  |
| CC1=C(O)C(=O)C=C2C1=CC=C1[C@@]2(C)CC[C@@]2(C)[C@@H]3C[C@](C)(C(=O)OCCCOC(=O)/C=C/c4ccc(F)cc4)CC[C@]3(C)CC[C@]12C | 37.6 |  |
| CC1=C(O)C(=O)C=C2C1=CC=C1[C@@]2(C)CC[C@@]2(C)[C@@H]3C[C@](C)(C(=O)OCCOC(=O)/C(C#N)=C/c4ccccc4)CC[C@]3(C)CC[C@]12C | 24.3 |  |
| COc1ccc(/C=C/C(=O)OCCCCOC(=O)[C@]2(C)CC[C@]3(C)CC[C@]4(C)C5=CC=C6C(=CC(=O)C(O)=C6C)[C@]5(C)CC[C@@]4(C)[C@@H]3C2)cc1 | 20.6 |  |
| COc1ccc(/C=C(\C#N)C(=O)OCCCOC(=O)[C@]2(C)CC[C@]3(C)CC[C@]4(C)C5=CC=C6C(=CC(=O)C(O)=C6C)[C@]5(C)CC[C@@]4(C)[C@@H]3C2)cc1 | 18.6 |  |
| CC1=C(O)C(=O)C=C2C1=CC=C1[C@@]2(C)CC[C@@]2(C)[C@@H]3C[C@](C)(C(=O)OCCCCOC(=O)/C=C/c4ccc(C)cc4)CC[C@]3(C)CC[C@]12C | 19.9 |  |
| COc1ccc(/C(C#N)=C/C(=O)OCCCCOC(=O)[C@]2(C)CC[C@]3(C)CC[C@]4(C)C5=CC=C6C(=CC(=O)C(O)=C6C)[C@]5(C)CC[C@@]4(C)[C@@H]3C2)cc1 | 9.57 |  |
| COc1ccc(/C=C(\C#N)C(=O)OCCOC(=O)[C@]2(C)CC[C@]3(C)CC[C@]4(C)C5=CC=C6C(=CC(=O)C(O)=C6C)[C@]5(C)CC[C@@]4(C)[C@@H]3C2)cc1 | 16.6 |  |
| CC1=C(O)C(=O)C=C2C1=CC=C1[C@@]2(C)CC[C@@]2(C)[C@@H]3C[C@](C)(C(=O)OCCCCOC(=O)/C(C#N)=C/c4ccccc4)CC[C@]3(C)CC[C@]12C | 16.2 |  |
| COc1ccc(/C=C(\C#N)C(=O)OCCCCOC(=O)[C@]2(C)CC[C@]3(C)CC[C@]4(C)C5=CC=C6C(=CC(=O)C(O)=C6C)[C@]5(C)CC[C@@]4(C)[C@@H]3C2)cc1 | 3.07 |  |
| CC1=C(O)C(=O)C=C2C1=CC=C1[C@@]2(C)CC[C@@]2(C)[C@@H]3C[C@](C)(C(=O)OCCCOC(=O)/C(C#N)=C/c4ccccc4)CC[C@]3(C)CC[C@]12C | 19.1 |  |
| CC1=C(O)C(=O)C=C2C1=CC=C1[C@@]2(C)CC[C@@]2(C)[C@@H]3C[C@](C)(C(=O)OCCCOC(=O)/C(C#N)=C/c4ccc(F)cc4)CC[C@]3(C)CC[C@]12C | 25 |  |
| CC1=C(O)C(=O)C=C2C1=CC=C1[C@@]2(C)CC[C@@]2(C)[C@@H]3C[C@](C)(C(=O)OCCOC(=O)/C=C/c4ccc(C)cc4)CC[C@]3(C)CC[C@]12C | 28.6 |  |
| CC1=C(O)C(=O)C=C2C1=CC=C1[C@@]2(C)CC[C@@]2(C)[C@@H]3C[C@](C)(C(=O)OCCOC(=O)/C=C(\C#N)c4ccc(C(F)(F)F)cc4)CC[C@]3(C)CC[C@]12C | 33.3 |  |
| CC1=C(O)C(=O)C=C2C1=CC=C1[C@@]2(C)CC[C@@]2(C)[C@@H]3C[C@](C)(C(=O)OCCOC(=O)/C=C/c4ccccc4)CC[C@]3(C)CC[C@]12C | 23 |  |
| CC1=C(O)C(=O)C=C2C1=CC=C1[C@@]2(C)CC[C@@]2(C)[C@@H]3C[C@](C)(C(=O)OCCCCOC(=O)/C=C/c4ccccc4)CC[C@]3(C)CC[C@]12C | 13.3 |  |
| CC1=C(O)C(=O)C=C2C1=CC=C1[C@@]2(C)CC[C@@]2(C)[C@@H]3C[C@](C)(C(=O)OCCCOC(=O)/C(C#N)=C/c4ccc(C(F)(F)F)cc4)CC[C@]3(C)CC[C@]12C | 19.4 |  |
| CC1=C(O)C(=O)C=C2C1=CC=C1[C@@]2(C)CC[C@@]2(C)[C@@H]3C[C@](C)(C(=O)OCCCCOC(=O)/C(C#N)=C/c4ccc(C(F)(F)F)cc4)CC[C@]3(C)CC[C@]12C | 7.85 |  |
| CC1=C(O)C(=O)C=C2C1=CC=C1[C@@]2(C)CC[C@@]2(C)[C@@H]3C[C@](C)(C(=O)OC/C=C/COC(=O)/C=C(\C#N)c4ccc(F)cc4)CC[C@]3(C)CC[C@]12C |  | IC50 (A549 [2]): 1840 nM; IC50 (MCF7): 1110 nM; IC50 (HOS): 1330 nM; IC50 (HepG2): 2740 nM |
| CC1=C(O)C(=O)C=C2C1=CC=C1[C@@]2(C)CC[C@@]2(C)[C@@H]3C[C@](C)(C(=O)OCCCCOC(=O)/C=C(\C#N)c4ccc(F)cc4)CC[C@]3(C)CC[C@]12C | 32.1 |  |

| SMILES | inhibition of growth at 1.5 µM (A549 [1]) [%] | other results |
| --- | --- | --- |
| CC1=C(O)C(=O)C=C2C1=CC=C1[C@@]2(C)CC[C@@]2(C)[C@@H]3C[C@](C)(C(=O)OCCOC(=O)/C(C#N)=C/c4ccc(C(F)(F)F)cc4)CC[C@]3(C)CC[C@]12C | 16 |  |
| CC1=C(O)C(=O)C=C2C1=CC=C1[C@@]2(C)CC[C@@]2(C)[C@@H]3C[C@](C)(C(=O)OCCCCOC(=O)/C(C#N)=C/c4ccc(F)cc4)CC[C@]3(C)CC[C@]12C | 19 |  |
| CC1=C(O)C(=O)C=C2C1=CC=C1[C@@]2(C)CC[C@@]2(C)[C@@H]3C[C@](C)(C(=O)OCCOC(=O)/C(C#N)=C/c4ccc(C)cc4)CC[C@]3(C)CC[C@]12C | 29.9 |  |
| COc1ccc(/C=C/C(=O)OCCCOC(=O)[C@]2(C)CC[C@]3(C)CC[C@]4(C)C5=CC=C6C(=CC(=O)C(O)=C6C)[C@]5(C)CC[C@@]4(C)[C@@H]3C2)cc1 | 34.1 |  |
| CC1=C(O)C(=O)C=C2C1=CC=C1[C@@]2(C)CC[C@@]2(C)[C@@H]3C[C@](C)(C(=O)OCCOC(=O)/C=C(\C#N)c4ccc(C)cc4)CC[C@]3(C)CC[C@]12C | 20.4 |  |
| CC1=C(O)C(=O)C=C2C1=CC=C1[C@@]2(C)CC[C@@]2(C)[C@@H]3C[C@](C)(C(=O)OCCCOC(=O)/C=C/c4ccc(C(F)(F)F)cc4)CC[C@]3(C)CC[C@]12C | 37.6 |  |
| CC1=C(O)C(=O)C=C2C1=CC=C1[C@@]2(C)CC[C@@]2(C)[C@@H]3C[C@](C)(C(=O)OCCCOC(=O)/C=C/c4ccc(C)cc4)CC[C@]3(C)CC[C@]12C | 29.1 |  |
| CC1=C(O)C(=O)C=C2C1=CC=C1[C@@]2(C)CC[C@@]2(C)[C@@H]3C[C@](C)(C(=O)OC/C=C/COC(=O)/C=C(\C#N)c4ccccc4)CC[C@]3(C)CC[C@]12C |  | IC50 (A549 [2]): 3540 nM; IC50 (MCF7): 2860 nM; IC50 (HOS): 4780 nM; IC50 (HepG2): 3450 nM |
| COC(=O)[C@]12CCC(C)(C)C[C@H]1[C@H]1C(=O)C=C3[C@@]4(C)C=C(C#N)C(=O)C(C)(C)[C@@H]4CC[C@@]3(C)[C@]1(C)CC2 [BARDOXOLONE METHYL] |  | IC50 (A549 [2]): 520 nM; IC50 (MCF7): 850 nM; IC50 (HOS): 660 nM; IC50 (HepG2): 520 nM |
| CC1=C(O)C(=O)C=C2C1=CC=C1[C@@]2(C)CC[C@@]2(C)[C@@H]3C[C@](C)(C(=O)OCCCOC(=O)/C(C#N)=C/c4ccc(C)cc4)CC[C@]3(C)CC[C@]12C | 34.7 |  |
| CC1=C(O)C(=O)C=C2C1=CC=C1[C@@]2(C)CC[C@@]2(C)[C@@H]3C[C@](C)(C(=O)OCCOC(=O)/C=C/c4ccc(C(F)(F)F)cc4)CC[C@]3(C)CC[C@]12C | 26 |  |
| COc1ccc(/C=C/C(=O)OCCOC(=O)[C@]2(C)CC[C@]3(C)CC[C@]4(C)C5=CC=C6C(=CC(=O)C(O)=C6C)[C@]5(C)CC[C@@]4(C)[C@@H]3C2)cc1 | 35.3 |  |
| CC1=C(O)C(=O)C=C2C1=CC=C1[C@@]2(C)CC[C@@]2(C)[C@@H]3C[C@](C)(C(=O)OCCOC(=O)/C(C#N)=C/c4ccc(F)cc4)CC[C@]3(C)CC[C@]12C | 26.1 |  |
| CC1=C(O)C(=O)C=C2C1=CC=C1[C@@]2(C)CC[C@@]2(C)[C@@H]3C[C@](C)(C(=O)OCCCOC(=O)/C=C(\C#N)c4ccc(C)cc4)CC[C@]3(C)CC[C@]12C | 21.6 |  |
| CC1=C(O)C(=O)C=C2C1=CC=C1[C@@]2(C)CC[C@@]2(C)[C@@H]3C[C@](C)(C(=O)OCCCCOC(=O)/C=C/c4ccc(C(F)(F)F)cc4)CC[C@]3(C)CC[C@]12C | 6.19 |  |
| CC1=C(O)C(=O)C=C2C1=CC=C1[C@@]2(C)CC[C@@]2(C)[C@@H]3C[C@](C)(C(=O)OCCCOC(=O)/C=C/c4ccccc4)CC[C@]3(C)CC[C@]12C | 33.2 |  |
| CC1=C(O)C(=O)C=C2C1=CC=C1[C@@]2(C)CC[C@@]2(C)[C@@H]3C[C@](C)(C(=O)OCCCCOC(=O)/C=C/c4ccc(F)cc4)CC[C@]3(C)CC[C@]12C | 14.7 |  |
| CC1=C(O)C(=O)C=C2C1=CC=C1[C@@]2(C)CC[C@@]2(C)[C@@H]3C[C@](C)(C(=O)OCCCOC(=O)/C=C(\C#N)c4ccc(C(F)(F)F)cc4)CC[C@]3(C)CC[C@]12C | 24.5 |  |
| CC1=C(O)C(=O)C=C2C1=CC=C1[C@@]2(C)CC[C@@]2(C)[C@@H]3C[C@](C)(C(=O)OCCCCOC(=O)/C=C(\C#N)c4ccccc4)CC[C@]3(C)CC[C@]12C | 3.19 |  |
| CC1=C(O)C(=O)C=C2C1=CC=C1[C@@]2(C)CC[C@@]2(C)[C@@H]3C[C@](C)(C(=O)OCCOC(=O)/C=C/c4ccc(F)cc4)CC[C@]3(C)CC[C@]12C | 27.7 |  |
| COc1ccc(/C(C#N)=C/C(=O)OC/C=C/COC(=O)[C@]2(C)CC[C@]3(C)CC[C@]4(C)C5=CC=C6C(=CC(=O)C(O)=C6C)[C@]5(C)CC[C@@]4(C)[C@@H]3C2)cc1 |  | IC50 (A549 [2]): 1340 nM; IC50 (MCF7): 1440 nM; IC50 (HOS): 1790 nM; IC50 (HepG2): 2710 nM |

Source: ChEMBL document CHEMBL4376838, “Discovery of Novel Celastrol Derivatives as Hsp90-Cdc37 Interaction Disruptors with Antitumor Activity” (J Med Chem, 2019)
